ChEMBL document CHEMBL3871269, “Conjugates of podophyllotoxin and norcantharidin as dual inhibitors of topoisomeraseⅡ and protein phosphatase 2A” (Eur J Med Chem, 2016)

test: Cytotoxicity against human A549 cells measured after 48 hrs by MTT assay; type: functional, cell-based; conditions: A549, 48 h
How it was run: (§1)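 MTT growth assay; cells seeded at 5×10³/well in RPMI1640 with 10% heat-inactivated FBS, attached 4–6 h, then exposed to five concentrations (0.01–100 μM, compounds dissolved in saline) for 48 h at 37 °C, 5% CO₂. MTT added for 4 h, formazan dissolved in DMSO, absorbance read at 490 nm. IC50 taken from log plot of percent of control versus concentration; means ± SD of triplicate experiments.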

In order of falling IC50:
1. COc1cc([C@@H]2c3cc4c(cc3[C@@H](NC(=O)[C@H](Cc3ccccc3)N3C(=O)C5C6CCC(O6)C5C3=O)[C@H]3COC(=O)[C@H]23)OCO4)cc(OC)c1O (stereo partly drawn)  14.1 µM
2. COc1cc([C@@H]2c3cc4c(cc3[C@@H](NC(=O)[C@H](Cc3cc5ccccc5[nH]3)N3C(=O)C5C6CCC(O6)C5C3=O)[C@H]3COC(=O)[C@H]23)OCO4)cc(OC)c1O (stereo partly drawn)  12 µM
3. CC[C@H](C)[C@@H](C(=O)N[C@@H]1c2cc3c(cc2[C@@H](c2cc(OC)c(O)c(OC)c2)[C@H]2C(=O)OC[C@@H]21)OCO3)N1C(=O)C2C3CCC(O3)C2C1=O (stereo partly drawn)  10.1 µM
4. COc1cc([C@@H]2c3cc4c(cc3[C@@H](NC(=O)[C@H](CCSC)N3C(=O)C5C6CCC(O6)C5C3=O)[C@H]3COC(=O)[C@H]23)OCO4)cc(OC)c1O (stereo partly drawn)  6.12 µM

test: Cytotoxicity against human HepG2 cells measured after 48 hrs by MTT assay; type: functional, cell-based; conditions: HepG2, 48 h; how it was run: as §1

In order of rising IC50:
1. CC[C@H](C)[C@@H](C(=O)N[C@@H]1c2cc3c(cc2[C@@H](c2cc(OC)c(O)c(OC)c2)[C@H]2C(=O)OC[C@@H]21)OCO3)N1C(=O)C2C3CCC(O3)C2C1=O (stereo partly drawn)  3.21 µM
2. COc1cc([C@@H]2c3cc4c(cc3[C@@H](NC(=O)[C@H](Cc3ccccc3)N3C(=O)C5C6CCC(O6)C5C3=O)[C@H]3COC(=O)[C@H]23)OCO4)cc(OC)c1O (stereo partly drawn)  5.53 µM
3. COc1cc([C@@H]2c3cc4c(cc3[C@@H](NC(=O)[C@H](Cc3cc5ccccc5[nH]3)N3C(=O)C5C6CCC(O6)C5C3=O)[C@H]3COC(=O)[C@H]23)OCO4)cc(OC)c1O (stereo partly drawn)  6.84 µM
4. COc1cc([C@@H]2c3cc4c(cc3[C@@H](NC(=O)[C@H](CCSC)N3C(=O)C5C6CCC(O6)C5C3=O)[C@H]3COC(=O)[C@H]23)OCO4)cc(OC)c1O (stereo partly drawn)  7.04 µM

test: Cytotoxicity against human HeLa cells measured after 48 hrs by MTT assay; type: functional, cell-based; conditions: not given; how it was run: as §1

In order of rising IC50:
1. COc1cc([C@@H]2c3cc4c(cc3[C@@H](NC(=O)[C@H](Cc3cc5ccccc5[nH]3)N3C(=O)C5C6CCC(O6)C5C3=O)[C@H]3COC(=O)[C@H]23)OCO4)cc(OC)c1O (stereo partly drawn)  2.35 µM
2. CC[C@H](C)[C@@H](C(=O)N[C@@H]1c2cc3c(cc2[C@@H](c2cc(OC)c(O)c(OC)c2)[C@H]2C(=O)OC[C@@H]21)OCO3)N1C(=O)C2C3CCC(O3)C2C1=O (stereo partly drawn)  2.52 µM
3. COc1cc([C@@H]2c3cc4c(cc3[C@@H](NC(=O)[C@H](CCSC)N3C(=O)C5C6CCC(O6)C5C3=O)[C@H]3COC(=O)[C@H]23)OCO4)cc(OC)c1O (stereo partly drawn)  2.82 µM
4. COc1cc([C@@H]2c3cc4c(cc3[C@@H](NC(=O)[C@H](Cc3ccccc3)N3C(=O)C5C6CCC(O6)C5C3=O)[C@H]3COC(=O)[C@H]23)OCO4)cc(OC)c1O (stereo partly drawn)  16 µM

test: Cytotoxicity against human HCT8 cells measured after 48 hrs by MTT assay; type: functional, cell-based; conditions: HCT-8, 48 h; how it was run: as §1

In order of rising IC50:
1. COc1cc([C@@H]2c3cc4c(cc3[C@@H](NC(=O)[C@H](Cc3ccccc3)N3C(=O)C5C6CCC(O6)C5C3=O)[C@H]3COC(=O)[C@H]23)OCO4)cc(OC)c1O (stereo partly drawn)  11.6 µM
2. COc1cc([C@@H]2c3cc4c(cc3[C@@H](NC(=O)[C@H](CCSC)N3C(=O)C5C6CCC(O6)C5C3=O)[C@H]3COC(=O)[C@H]23)OCO4)cc(OC)c1O (stereo partly drawn)  12.3 µM
3. COc1cc([C@@H]2c3cc4c(cc3[C@@H](NC(=O)[C@H](Cc3cc5ccccc5[nH]3)N3C(=O)C5C6CCC(O6)C5C3=O)[C@H]3COC(=O)[C@H]23)OCO4)cc(OC)c1O (stereo partly drawn)  15.2 µM
4. CC[C@H](C)[C@@H](C(=O)N[C@@H]1c2cc3c(cc2[C@@H](c2cc(OC)c(O)c(OC)c2)[C@H]2C(=O)OC[C@@H]21)OCO3)N1C(=O)C2C3CCC(O3)C2C1=O (stereo partly drawn)  23.6 µM

test: Cytotoxicity against human WI38 cells measured after 48 hrs by MTT assay; type: toxicity, cell-based, WI-38; conditions: not given
How it was run: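 MTT growth inhibition in WI-38 lung fibroblasts. Cells seeded at 5×10³/well in RPMI1640 with 10% heat-inactivated FBS, attached 4–6 h, then exposed 48 h at 37 °C, 5% CO₂ to five concentrations (0.01–100 μM, saline-dissolved). MTT 4 h, DMSO solubilisation, A490. IC50 from log plot of percent control vs concentration; triplicate, mean ± SD.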

In order of rising IC50 at 48 h:
1. COc1cc([C@@H]2c3cc4c(cc3[C@@H](NC(=O)[C@H](Cc3ccccc3)N3C(=O)C5C6CCC(O6)C5C3=O)[C@H]3COC(=O)[C@H]23)OCO4)cc(OC)c1O (stereo partly drawn)  29.6 µM
2. COc1cc([C@@H]2c3cc4c(cc3[C@@H](NC(=O)[C@H](CCSC)N3C(=O)C5C6CCC(O6)C5C3=O)[C@H]3COC(=O)[C@H]23)OCO4)cc(OC)c1O (stereo partly drawn)  30.4 µM
3. CC[C@H](C)[C@@H](C(=O)N[C@@H]1c2cc3c(cc2[C@@H](c2cc(OC)c(O)c(OC)c2)[C@H]2C(=O)OC[C@@H]21)OCO3)N1C(=O)C2C3CCC(O3)C2C1=O (stereo partly drawn)  65.2 µM
4. COc1cc([C@@H]2c3cc4c(cc3[C@@H](NC(=O)[C@H](Cc3cc5ccccc5[nH]3)N3C(=O)C5C6CCC(O6)C5C3=O)[C@H]3COC(=O)[C@H]23)OCO4)cc(OC)c1O (stereo partly drawn)  72.4 µM

test: Octanol-water partition coefficient, log P of the compound; type: physicochemical; conditions: read-out: logP
How it was run: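 Partition coefficient P = compound concentration in 1-octanol / compound concentration in water.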

In order of falling logP:
1. COc1cc([C@@H]2c3cc4c(cc3[C@@H](NC(=O)[C@H](Cc3ccccc3)N3C(=O)C5C6CCC(O6)C5C3=O)[C@H]3COC(=O)[C@H]23)OCO4)cc(OC)c1O (stereo partly drawn)  2.27
2. CC[C@H](C)[C@@H](C(=O)N[C@@H]1c2cc3c(cc2[C@@H](c2cc(OC)c(O)c(OC)c2)[C@H]2C(=O)OC[C@@H]21)OCO3)N1C(=O)C2C3CCC(O3)C2C1=O (stereo partly drawn)  1.91
3. COc1cc([C@@H]2c3cc4c(cc3[C@@H](NC(=O)[C@H](Cc3cc5ccccc5[nH]3)N3C(=O)C5C6CCC(O6)C5C3=O)[C@H]3COC(=O)[C@H]23)OCO4)cc(OC)c1O (stereo partly drawn)  1.69
4. COc1cc([C@@H]2c3cc4c(cc3[C@@H](NC(=O)[C@H](CCSC)N3C(=O)C5C6CCC(O6)C5C3=O)[C@H]3COC(=O)[C@H]23)OCO4)cc(OC)c1O (stereo partly drawn)  0.93

test: Inhibition of human RBC PP2A assessed as reduction in free phosphate ion release using Lys-Arg-pThr-Ile-Arg as substrate preincubated for 10 mins followed by substrate addition measured after 60 mins by malachite green method; conditions: not given
How it was run: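 Purified PP2A (0.6 mU/well) preincubated with inhibitor 10 min at 37 °C. Reaction started with 200 μM Lys-Arg-pThr-Ile-Arg in 50 mM Tris-HCl pH 7.0, 100 μM CaCl₂; 60 min at room temperature. Released phosphate read by malachite green at 650 nm after 10 min; enzyme-plus-buffer blanks. IC50 from dose–response; mean of three independent experiments in duplicate.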

Going from `COc1cc([C@@H]2c3cc4c(cc3[C@@H](NC(=O)[C@H](CCSC)N3C(=O)C5C6CCC(O6)C5C3=O)[C@H]3COC(=O)[C@H]23)OCO4)cc(OC)c1O` (stereo partly drawn) to `CC[C@H](C)[C@@H](C(=O)N[C@@H]1c2cc3c(cc2[C@@H](c2cc(OC)c(O)c(OC)c2)[C@H]2C(=O)OC[C@@H]21)OCO3)N1C(=O)C2C3CCC(O3)C2C1=O` (stereo partly drawn), the IC50 rises from 1.29 µM to 75.7 µM (59-fold).

Going from `COc1cc([C@@H]2c3cc4c(cc3[C@@H](NC(=O)[C@H](Cc3cc5ccccc5[nH]3)N3C(=O)C5C6CCC(O6)C5C3=O)[C@H]3COC(=O)[C@H]23)OCO4)cc(OC)c1O` (stereo partly drawn) to `COc1cc([C@@H]2c3cc4c(cc3[C@@H](NC(=O)[C@H](Cc3ccccc3)N3C(=O)C5C6CCC(O6)C5C3=O)[C@H]3COC(=O)[C@H]23)OCO4)cc(OC)c1O` (stereo partly drawn), the IC50 rises from 58.3 µM to > 100 µM.
